# Screening results from PubChem.
# NPY Y2 blocker – NPY-Y2 (human) receptor antagonism; NPY-Y2 expressing cells, antagonist mode; inhibition, % at 2.7 µM; 140,000 compounds, 0.99% hits; AID 793; in the data active means inhibition above about 17%;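 further: 0% = vehicle with agonist challenge and 100% = reference antagonist with challenge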
# Target sequence (P49146 whole entry, looked up): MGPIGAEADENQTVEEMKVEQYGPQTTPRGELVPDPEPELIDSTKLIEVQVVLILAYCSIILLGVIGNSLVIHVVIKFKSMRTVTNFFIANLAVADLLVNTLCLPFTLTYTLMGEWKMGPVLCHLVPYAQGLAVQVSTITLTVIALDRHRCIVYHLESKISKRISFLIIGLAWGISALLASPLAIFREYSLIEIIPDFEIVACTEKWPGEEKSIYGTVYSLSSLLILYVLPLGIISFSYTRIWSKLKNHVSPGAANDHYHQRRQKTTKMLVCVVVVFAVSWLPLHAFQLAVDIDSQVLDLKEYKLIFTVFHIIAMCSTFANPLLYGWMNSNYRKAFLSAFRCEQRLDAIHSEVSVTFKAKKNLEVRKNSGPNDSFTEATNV
# NPY2 pot ag – potentiators or agonists of human neuropeptide Y receptor Y2; activation, % at 3.6 µM; cells expressing NPY-Y2, potentiator/agonist read-out; P49146; 220,000 compounds, 0.45% hits; in the data active means activation above about 27%;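 further: cells stimulated with NPY near EC25 plus isoproterenol at EC100; 0% = vehicle plus submaximal agonist and 100% = vehicle plus saturating agonist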
# NPY-Y1 antag – blocks the human neuropeptide Y Y1 receptor. P25929. HEK293-CNG Y1 cells, membrane potential fluorescence; NPY at EC95, then isoproterenol. inhibition, % at 3.6 µM. 200,000 compounds, 1% hits;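 active means inhibition above the campaign mean inhibition of all tested compounds plus 3 SD, cut at about 20% in these data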;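 further: 0% = DMSO wells given NPY plus isoproterenol and 100% = isoproterenol alone without NPY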
# Target sequence (P25929 whole entry, looked up): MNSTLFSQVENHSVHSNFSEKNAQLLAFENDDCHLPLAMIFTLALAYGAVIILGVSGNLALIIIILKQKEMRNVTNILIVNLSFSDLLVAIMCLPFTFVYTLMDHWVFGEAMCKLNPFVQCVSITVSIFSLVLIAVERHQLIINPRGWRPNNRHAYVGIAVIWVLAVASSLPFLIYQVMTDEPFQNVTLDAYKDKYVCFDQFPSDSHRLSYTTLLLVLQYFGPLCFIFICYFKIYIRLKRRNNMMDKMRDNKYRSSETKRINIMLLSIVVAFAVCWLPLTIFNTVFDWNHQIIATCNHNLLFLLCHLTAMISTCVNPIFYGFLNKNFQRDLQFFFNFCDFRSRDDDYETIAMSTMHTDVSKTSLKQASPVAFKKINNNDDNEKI
#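 Material: HEK293 Y1/CNG channel cell line; also added: NPY (25 nM), isoproterenol (1 µM), Ro 20-1724 (25 µM); doses: one concentration, 3.6 µM, in 0.4% DMSO; schedule: compound incubation 1 h at room temperature, readout 45 min post-stimulation; technique: membrane potential fluorescence; measure: fluorescence ratio normalized to % inhibition between controls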
# NPY1 pot ag – potentiates or activates human NPY-Y1 receptor; P25929; NPY-Y1 expressing cells, potentiator/agonist activation; activation, % at 3.6 µM; 220,000 compounds, 0.37% hits; AID 1304; in the data active means activation above about 33%, passing the limit was not always enough;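 further: cells stimulated with NPY at EC10 then isoproterenol at EC100; 0% = low agonist plus stimulus and 100% = saturating agonist plus stimulus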
# Cl transport mod – KCC2 (human) Cl- transport modulation | Q9H2X9 | KCC2 cells, thallium flux FluoZin-2 fluorescence | B-score of Tl+ flux slope (higher = more flux/activation; lower = inhibition) at 10 µM | 190,000 compounds, 2.2% hits;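 active means thallium flux slope and its plate-corrected score both differing from the plate sample mean at a set confidence after two filtering rounds, in either direction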;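 further: slope of fluorescence scaled to starting intensity during 10 to 20 s after thallium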
# Furin inhibitor – human furin inhibition; P09958; purified furin, fluorogenic substrate cleavage; inhibition, % at 20 µM or 30 µM; 220,000 compounds, 0.061% hits; AID 463115; in the data active means inhibition above about 25%
# KCC2 secondary – confirmation of human KCC2 transport modulators | shares compounds with Cl transport mod | HEK293-KCC2, thallium flux, FluoZin2 fluorescence; hits give high values | normalised thallium flux (F/F0 slope) at 10 µM | 3,700 compounds, 15% hits;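 active means thallium flux slope above the same plate's solvent-only control mean plus 3 SD; inconclusive means the two replicate wells disagree; inactive means no significant difference from solvent-only control wells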
# KCC2 bumet counter – bumetanide-insensitive thallium flux in KCC2 cells with ouabain, counter-screen; AID 1714; 3,700 compounds, 49% hits; HEK293-KCC2 + bumetanide/ouabain, thallium flux FluoZin2; hits give high values; shares compounds with Cl transport mod; normalized thallium flux at 10 µM;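 active means thallium entry rate above the same plate's blocked-transporter control wells by more than 3 SD; inconclusive means the two repeat wells disagree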;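 further: raw slope of fluorescence over initial fluorescence between 10 and 20 s after thallium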
# KCC2 sec2 – KCC2 (human) modulation, second secondary assay; 3,700 compounds, 23% hits; normalized thallium flux at 10 µM; AID 1715; shares compounds with Cl transport mod; HEK293-KCC2, thallium flux FluoZin2 fluorescence; actives lie on both sides; F/F0 rise rate, 10–20 s post-thallium;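 active means thallium flux slope more than 3 SD above or below the plate's solvent-only control mean, mostly below; inconclusive means the two repeat wells disagreed; inactive means no significant shift from solvent-only controls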;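 further: raw slope with 0.1% DMSO as baseline and bumetanide as block control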
# HEK counter1 – acts in parental HEK cells, KCC2 counter-screen | 3,700 compounds, 46% hits | thallium flux rate (normalised fluorescence) at 10 µM | HEK293 parental cells, thallium flux FluoZin2, ouabain; baseline-ratio fluorescence slope, 10–20 s after thallium | shares compounds with Cl transport mod;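 active means thallium flux rate significantly above the same plate's solvent-only control wells, beyond their mean plus 3 SD; inconclusive means the two replicate wells gave conflicting results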
# KCC2 ouabain – modulates human KCC2 on retest with ouabain; shares compounds with Cl transport mod; HEK293-KCC2, thallium flux FluoZin2 fluorescence; bidirectional: low = inhibitor, high = activator; raw Tl+ flux slope (below DMSO = inhibition, above = activation) at 10 µM; 3,700 compounds, 48% hits; AID 1717;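 active means thallium flux slope beyond 3 SD from same-plate DMSO control mean in most replicates, usually higher, sometimes lower; inconclusive means repeat tests gave conflicting results; inactive means no significant difference from controls in most replicates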;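 further: slope of initial-normalized fluorescence between seconds 10 and 20 after thallium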
# HEK293 Tl flux2 – counter-screen for KCC2 modulators: effect in parental HEK293 cells | thallium flux slope at 10 µM | AID 1718 | shares compounds with Cl transport mod | 3,700 compounds, 33% hits | thallium flux FluoZin-2 fluorescence slope;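 active means thallium flux slope above the same plate's solvent-control mean plus 3 SD in both duplicate wells; inconclusive means duplicate wells that disagreed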;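 further: run without ouabain in cells lacking the KCC2 cotransporter; slope of fluorescence scaled to its starting value between 10 and 20 s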
# Active calls of the source: *; ? = inconclusive; nt = no result given. Most compounds without a hit are left out; they make up all but 3.7% or so of the library.
SMILES,NPY Y2 blocker,NPY2 pot ag,NPY-Y1 antag,NPY1 pot ag,Cl transport mod,Furin inhibitor,KCC2 secondary,KCC2 bumet counter,KCC2 sec2,HEK counter1,KCC2 ouabain,HEK293 Tl flux2
C/C(=N\NC(=O)c1ccco1)c1cc2ccccc2o1,0.9,5.9,6.4,3.1,1.68,8.4,nt,nt,nt,nt,nt,nt
O=C1NC(=S)N(c2cccc(Cl)c2)C12CCCCC2,1.3,3.1,-8.5,5.0,4.64*,-5.7,0.00712,0.0106*,0.0294,0.0134*,0.0204,0.0121*
CC(C1CC2CCC1C2)n1c(-c2ccco2)n[nH]c1=S (stereo unspecified),nt,-10.5,0.2,8.3,21.1*,-12.9,0.017*,0.0696*,?,0.0284*,0.0557*,0.0161*
CCN(CCCn1c(=S)[nH]c2ccc(N3CCOCC3)cc2c1=O)c1ccccc1,nt,9.5,-7.5,10.4,4.86*,-18.6,0.0123*,0.0165*,0.0303,0.00949*,0.0522*,0.0111*
S=c1[nH]nc(-c2cccs2)n1/N=C/c1c(Cl)cccc1Cl,nt,-1.8,3.9,5.6,34*,-12.5,0.0188,0.042*,0.0302,0.0221*,0.029*,0.019*
CCOC(=O)C1=C(C)C(c2ccccc2OC)NC(=S)N1 (stereo unspecified),0.1,12.1,-1.7,18.7,-0.574,-22.5,nt,nt,nt,nt,nt,nt
O=[N+]([O-])c1cc(/C=N/n2c(-c3cccnc3)n[nH]c2=S)ccc1Cl,1.4,6.0,12.9,-7.5,8.07*,-11.9,0.00633,0.0766*,0.0332,?,?,?
S=c1[nH]nc(-c2ccco2)n1/N=C/c1ccccn1,nt,2.1,5.3,-15.8,0.897,-18.3,nt,nt,nt,nt,nt,nt
Cc1ccc(/C=N/NC(=O)c2ccco2)s1,-0.1,-16.0,1.3,-23.3,-0.582,-3.6,nt,nt,nt,nt,nt,nt
CSc1sc(C(=O)O)c2c1C(=O)CCC2,4.6,-19.6,-0.5,-33.9,-4.04*,-5.5,0.0099,?,0.0349,0.00762,0.0234,0.0106
CCOC(=O)c1[nH]c2ccc(Br)cc2c1NC(=O)CCN1CCCCC1,2.7,1.3,-1.0,6.8,nt,-16.3,nt,nt,nt,nt,nt,nt
CCn1ncc(C2=NOC(C(=O)NCc3ccc(Cl)cc3)C2)c1C (stereo unspecified),3.9,0.8,15.1,-25.6,0.759,-12.3,nt,nt,nt,nt,nt,nt
COc1ccc(S(=O)(=O)Nc2cc(C)c(O)cc2C(C)C)cc1,2.2,11.6,-4.8,-16.0,0.23,-10.5,nt,nt,nt,nt,nt,nt
Cc1c(O)c(CN2CCCC2)cc2c3c(c(=O)oc12)CCC3,1.5,3.9,-0.7,-6.4,1.52,-47.0,nt,nt,nt,nt,nt,nt
CCCc1nnc(NC(=O)CCC(=O)NCc2ccc(OC)cc2)s1,nt,5.4,nt,9.4,0.471,-15.0,nt,nt,nt,nt,nt,nt
NC(=O)/C(=N\OC(=O)c1ccco1)c1nc(-c2ccc(Br)cc2)cs1,4.0,0.7,-3.4,0.4,3.75*,-9.9,0.00748,0.0129*,0.0252*,0.0111*,0.0184,0.00872
Cc1cc(/N=C/C=C2\N(C)c3ccccc3C2(C)C)n(CCC#N)n1,1.6,1.7,8.1,-0.2,-3.62*,3.4,0.00783,0.00512,0.03,0.00565*,?,0.00963
O=C(Nc1nnc(SCc2ccc(F)cc2)s1)C1Cc2ccccc2CN1C(=O)c1ccco1 (stereo unspecified),3.2,3.4,3.9,17.0,-3.33*,-18.4,0.00706,0.00532,0.0249*,0.00808,0.0165*,0.0104
O=C(O)C1CCC(Cn2c(SCc3cc(=O)n4cc(Cl)ccc4n3)nc3ccsc3c2=O)CC1 (stereo unspecified),nt,-17.6,7.8,-11.7,-2.44,-19.8,nt,nt,nt,nt,nt,nt
Cc1cnc(NC(=O)COc2cccc3c2OC(C)(C)C3)s1,0.6,-16.9,1.0,-1.4,nt,3.9,0.00847,0.00715,0.0294,0.00703,?,0.00974
O=C(c1ccccc1NS(=O)(=O)c1ccc(Cl)cc1)N1CCc2ccccc21,7.0,-22.4,4.3,-14.2,6.1*,-11.6,0.0113,0.0445*,0.0303,0.013*,0.0535*,0.0112*
CC(C)C(C)NC(=O)CN1C(=O)NC2(CCCc3ccccc32)C1=O (stereo unspecified),nt,3.2,1.3,3.9,0.484,-18.3,nt,nt,nt,nt,nt,nt
O=C(COc1ccccc1Br)Nc1ccccc1C(F)(F)F,nt,-6.3,0.8,-0.3,nt,-26.7,nt,nt,nt,nt,nt,nt
O=C(NCCCn1ncc2ccccc21)c1cc(COc2c(F)cccc2F)on1,nt,-3.3,6.8,15.7,-5.94*,-2.2,0.016,?,0.0221*,0.00681,0.0125*,0.00985
Cc1ccsc1/C=N/n1c(-c2ccccc2)n[nH]c1=S,4.4,-1.5,4.5,-12.1,9.78*,-12.1,0.014*,0.0391*,0.0357,0.0151*,?,0.0125*
SMILES,NPY Y2 blocker,NPY2 pot ag,NPY-Y1 antag,NPY1 pot ag,Cl transport mod,Furin inhibitor,KCC2 secondary,KCC2 bumet counter,KCC2 sec2,HEK counter1,KCC2 ouabain,HEK293 Tl flux2
Cn1c(=O)c([N+](=O)[O-])c(NCc2ccccc2Cl)c2ccccc21,nt,-12.2,nt,10.0,-4.51*,-13.1,0.00779,0.004,?,0.00626*,?,?
CN(C)/C=C(\C=O)c1ccc(Cl)cc1Cl,nt,6.8,-1.5,0.8,-1.15,-19.3,nt,nt,nt,nt,nt,nt
NCCCC[C@@H]1NC(=O)c2cc([N+](=O)[O-])cc(I)c2SC[C@@H](C(N)=O)NC(=O)[C@H](Cc2ccc(O)cc2)NC1=O,0.4,2.0,-2.0,-5.3,-1.06,-16.7,nt,nt,nt,nt,nt,nt
CC(C)c1nnc(NC(=O)c2c(O)c3cccc4c3n(c2=O)CCC4)s1,-1.8,0.3,0.4,28.4,nt,-5.5,0.0076,0.00899*,0.0273,0.00626,0.0166*,0.00934
O=C(NNC(=O)C1CC2CCC1C2)c1sc2ccccc2c1Cl (stereo unspecified),3.2,1.4,-2.3,-21.1,9.49*,-8.8,0.0103,0.0409*,0.0314,0.0192*,0.0246,0.0124*
Cc1ccc(CC2CC(=O)N(c3nc4ccccc4n3C)C2=O)cc1 (stereo unspecified),4.0,-11.2,10.8,-8.1,nt,-27.7,nt,nt,nt,nt,nt,nt
Cc1ccc(C)c(C2=NNC(=NCc3ccccc3)SC2)c1,nt,3.4,-3.2,-10.1,8.94*,-21.7,0.0102,0.0385*,0.0364,?,0.0328*,?
CCOc1ccccc1OCCCOc1ccc(C)cc1Br,1.6,-9.3,5.7,-11.9,-0.133,-13.8,nt,nt,nt,nt,nt,nt
COc1ccc(NC(=S)/N=C(\N)Nc2nc(C)c3ccccc3n2)cc1,nt,-12.2,nt,-16.1,-3.55*,-16.0,0.00702,0.00487,0.0256*,0.00708,0.0166*,0.00976
